Values after ≈ are worked out from the molar mass of the structure shown. Active and inactive are the calls of the source. The rule behind the calls is not given here.
Legend:
Pseudomonas aeruginosa [1] = experiment: Antimicrobial activity against Pseudomonas aeruginosa assessed as inhibition of microbial growth at 100 uM after 24 hrs; assay type: functional, organism-based
In short: (§1)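 Broth microdilution single-concentration read: overnight cultures diluted 1:1000, compound in DMF (≤2.0%) added, 37°C for 24 h, growth inhibition scored visually by lack of turbidity; triplicate. Gram-positives grown in TSB, Gram-negatives in LB.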

Enterobacter cloacae [2] = experiment: Bactericidal activity against Enterobacter cloacae after 24 hrs; assay type: functional
[3] = Cytotoxicity against human A549 cells assessed as cell viability recovery up to 125 uM after 48 hrs by MTT assay; assay type: cell-based; conditions: read-out: Activity
In short: (§2)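 A549 cells grown in F-12K with L-glutamine, 10% FBS, 1% penicillin-streptomycin, seeded at 1.0 × 10^5 ml−1, allowed to adhere 24 h (37°C, 5% CO2), then exposed to compound in 45% w/v (2-hydroxypropyl)-β-cyclodextrin vehicle for 48 h. MTT 4 h, formazan solubilized in DMSO, absorbance 540 nm. Percent recovery versus vehicle-only; IC50 derived; at least three independent experiments.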

Enterococcus faecium [4] = experiment: Induction of spontaneous mutation in Enterococcus faecium at 2 to 10 MIC; assay type: functional, organism-based
[5] = Selectivity index, ratio of IC50 for human A549 cells to MIC for Enterobacter cloacae
Acinetobacter baumannii [6] = experiment: Induction of spontaneous mutation in Acinetobacter baumannii at 2 to 10 MIC; assay type: functional, organism-based
[7] = Selectivity index, ratio of IC50 for human A549 cells to MIC for Enterococcus faecium
[8] = Induction of hemolysis in human RBC at 10 uM incubated for 15 mins; assay type: cell-based, Erythrocyte; conditions: red blood cells, read-out: Activity
In short: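 Human RBCs from whole blood, resuspended 20% v/v in HA buffer (NaCl, CaCl2), compound 10 μM, 15 min at 37°C. Centrifuged 5,500 g for 1 min, supernatant OD543 read. Percent hemolysis against DMF vehicle (0%) and 1.0% Triton X-100 (100%); triplicate.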

Klebsiella pneumoniae [9] = experiment: Antimicrobial activity against Klebsiella pneumoniae assessed as inhibition of microbial growth at 45 uM after 24 hrs; assay type: functional, organism-based; in short: as §1
Enterobacter cloacae [10] = experiment: Antibiofilm activity against Enterobacter cloacae incubated for 24 hrs followed by biofilm resuspension in PBS and measured after 24 hrs; assay type: functional
In short: (§3)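 Biofilms grown 24 h in 96-well plates from overnight cultures standardized to OD600 0.5 in fresh medium (human serum only for S. aureus; TSB for Gram-positives, LB for Gram-negatives). Medium then replaced with fresh medium containing a concentration range above and below MIC, 37°C overnight. After 24 h biofilm resuspended in PBS, serially diluted, plated in duplicate, CFU counted after 24 h at 37°C. Activity relative to untreated; three technical replicates; MBEC50 reported.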

Staphylococcus aureus [11] = experiment: Bactericidal activity against methicillin-resistant Staphylococcus aureus at MIC measured after drug wash out after 120 mins by time kill assay; assay type: functional
In short: (§4)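 MRSA from stationary phase was regrown 3 h in TSB and seeded at OD600 0.5. […] After 120 min, cells were centrifuged and washed, serially diluted and plated for CFU. Percent recovery is relative to no-drug controls.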

Acinetobacter baumannii [12] = experiment: Antimicrobial activity against Acinetobacter baumannii assessed as inhibition of microbial growth after 24 hrs; assay type: functional
In short: (§5)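 Broth microdilution against multidrug-resistant clinical ESKAPE isolates. Overnight cultures (TSB for Gram-positives, LB for Gram-negatives) diluted 1:1000 in fresh medium, compound in DMF (≤2.0% DMF) added at decreasing concentrations, 37°C.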

Staphylococcus aureus [13] = experiment: Antimicrobial activity against Staphylococcus aureus assessed as inhibition of microbial growth at 45 uM after 24 hrs; assay type: functional, organism-based; in short: as §1
Staphylococcus aureus [14] = experiment: Bactericidal activity against methicillin-resistant Staphylococcus aureus assessed as cell survival recovery at MIC measured after drug wash out after 120 mins by time kill assay; assay type: functional; in short: as §4
Pseudomonas aeruginosa [15] = experiment: Induction of spontaneous mutation in Pseudomonas aeruginosa at 2 to 10 MIC; assay type: functional, organism-based; conditions: 2 to 10 x MIC
Staphylococcus aureus [16] = experiment: Induction of spontaneous mutation in Staphylococcus aureus at 2 to 10 MIC; assay type: functional, organism-based
Enterococcus faecium [17] = experiment: Antibiofilm activity against Enterococcus faecium incubated for 24 hrs followed by biofilm resuspension in PBS and measured after 24 hrs; assay type: functional; in short: as §3
Staphylococcus aureus [18] = experiment: Antimicrobial activity against Staphylococcus aureus assessed as inhibition of microbial growth after 24 hrs; assay type: functional; in short: as §5
Pseudomonas aeruginosa [19] = experiment: Antimicrobial activity against Pseudomonas aeruginosa isolate 1420 assessed as inhibition of microbial growth at 2 uM in presence of 100 uM efflux pump inhibitor reserpine after 24 hrs; assay type: functional, organism-based
Enterobacter cloacae [20] = experiment: Antimicrobial activity against Enterobacter cloacae assessed as inhibition of microbial growth at 45 uM after 24 hrs; assay type: functional, organism-based; in short: as §1
Pseudomonas aeruginosa [21] = experiment: Antimicrobial activity against Pseudomonas aeruginosa isolate 1420 assessed as inhibition of microbial growth at 2 uM after 24 hrs; assay type: functional, organism-based
Pseudomonas aeruginosa [22] = experiment: Antimicrobial activity against Pseudomonas aeruginosa assessed as inhibition of microbial growth at 45 uM after 24 hrs; assay type: functional, organism-based; in short: as §1
Enterococcus faecium [23] = experiment: Antimicrobial activity against Enterococcus faecium assessed as inhibition of microbial growth at 45 uM after 24 hrs; assay type: functional, organism-based; in short: as §1
Pseudomonas aeruginosa [24] = experiment: Antimicrobial activity against Pseudomonas aeruginosa assessed as inhibition of microbial growth after 24 hrs; assay type: functional; in short: as §5
[25] = Selectivity index, ratio of IC50 for human A549 cells to MIC for Klebsiella pneumoniae
[26] = Selectivity index, ratio of IC50 for human A549 cells to MIC for Staphylococcus aureus
[27] = Selectivity index, ratio of IC50 for human A549 cells to MIC for Pseudomonas aeruginosa
Klebsiella pneumoniae [28] = experiment: Induction of spontaneous mutation in Klebsiella pneumoniae at 2 to 10 MIC; assay type: functional, organism-based
Enterococcus faecium [29] = experiment: Antimicrobial activity against Enterococcus faecium assessed as inhibition of microbial growth after 24 hrs; assay type: functional; in short: as §5
Staphylococcus aureus [30] = experiment: Ratio of MIC for Staphylococcus aureus measured after 8 cycle passage to MIC for wild type Staphylococcus aureus; assay type: functional
Pseudomonas aeruginosa [31] = experiment: Antibiofilm activity against Pseudomonas aeruginosa incubated for 24 hrs followed by biofilm resuspension in PBS and measured after 24 hrs; assay type: functional; in short: as §3
[32] = Cytotoxicity against human A549 cells assessed as cell viability recovery at 225 uM after 48 hrs by MTT assay; assay type: cell-based; conditions: read-out: Activity; in short: as §2
Pseudomonas aeruginosa [33] = experiment: Bactericidal activity against Pseudomonas aeruginosa after 24 hrs; assay type: functional
Acinetobacter baumannii [34] = experiment: Bactericidal activity against Acinetobacter baumannii after 24 hrs; assay type: functional
Enterococcus faecium [35] = experiment: Bactericidal activity against Enterococcus faecium after 24 hrs; assay type: functional
Klebsiella pneumoniae [36] = experiment: Bactericidal activity against Klebsiella pneumoniae after 24 hrs; assay type: functional
Staphylococcus aureus [37] = experiment: Antibiofilm activity against Staphylococcus aureus incubated for 24 hrs followed by biofilm resuspension in PBS and measured after 24 hrs; assay type: functional; in short: as §3
Acinetobacter baumannii [38] = experiment: Antibiofilm activity against Acinetobacter baumannii incubated for 24 hrs followed by biofilm resuspension in PBS and measured after 24 hrs; assay type: functional; in short: as §3
Staphylococcus aureus [39] = experiment: Effect on bacterial density of methicillin-resistant Staphylococcus aureus at MIC measured over 2 hrs period by time kill assay; assay type: functional, organism-based
A549 = experiment: Cytotoxicity against human A549 cells after 48 hrs by MTT assay; assay type: cell-based; conditions: A549, 48 h; in short: as §2
[40] = Selectivity index, ratio of IC50 for human A549 cells to MIC for Acinetobacter baumannii
Klebsiella pneumoniae [41] = experiment: Antibiofilm activity against Klebsiella pneumoniae incubated for 24 hrs followed by biofilm resuspension in PBS and measured after 24 hrs; assay type: functional; in short: as §3
Staphylococcus aureus [42] = experiment: Bactericidal activity against Staphylococcus aureus after 24 hrs; assay type: functional
Enterobacter cloacae [43] = experiment: Induction of spontaneous mutation in Enterobacter cloacae at 2 to 10 MIC; assay type: functional, organism-based
Enterobacter cloacae [44] = experiment: Antimicrobial activity against Enterobacter cloacae assessed as inhibition of microbial growth after 24 hrs; assay type: functional; in short: as §5
Acinetobacter baumannii [45] = experiment: Antimicrobial activity against Acinetobacter baumannii assessed as inhibition of microbial growth at 45 uM after 24 hrs; assay type: functional, organism-based; in short: as §1
Klebsiella pneumoniae [46] = experiment: Antimicrobial activity against Klebsiella pneumoniae assessed as inhibition of microbial growth after 24 hrs; assay type: functional; in short: as §5
Staphylococcus aureus [47] = experiment: Antimicrobial activity against Staphylococcus aureus USA300 strain FPR3757 infected in mouse model of lethal peritonitis assessed as mouse survival at 2 uM, im dosed 1 hr post infection and measured after 5 days post infection; assay type: functional, organism-based
In short: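 Mice, six per group, infected i.p. with 1 × 10^8 CFU ml−1 S. aureus USA300 FPR3757 in PBS with 5% mucin. Compound given i.m. at 2 μM 1 h later; vehicle 45% w/v (2-hydroxypropyl)-β-cyclodextrin in water i.v.; vancomycin i.v. as control. Monitored twice daily for 5 days, pre-moribund animals euthanized. Survival compared by log-rank test.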

For `COC(=O)[C@H]1[C@H]2C[C@@H]3c4[nH]c5cc(OC)ccc5c4CCN3C[C@H]2C[C@@H](OC(=O)c2cc(OC)c(OC)c(OC)c2)[C@@H]1OC`, the “growth inhibition (GI)” value (Pseudomonas aeruginosa [1]) was “inactive”.
With `CCCCCCCN1C(=N)N(CCCC[C@H]2CNC(=N)N2CCc2cccc(C(F)(F)F)c2)C[C@@H]1CCCC` the MBC90 (Enterobacter cloacae [2]) was 3.1 µM (≈ 1.71 µg/mL), the viability at 48 h [3] was over 63% and the Activity (Enterococcus faecium [4]) was “inactive”. The “Selectivity Index” value [5] was 100, the Activity (Acinetobacter baumannii [6]) was “inactive” and the “Selectivity Index” value [7] was 100. For the same compound, the hemolysis at 0.25 h, 10 µM [8] was 0.34%, the “growth inhibition (GI)” value (Klebsiella pneumoniae [9]) was “Active” and the MBEC50 (Enterobacter cloacae [10]) was 13 µM. For the same compound, the “fold change (FC)” value (Staphylococcus aureus [11]) was 2.5, the MIC (Acinetobacter baumannii [12]) was 1.6 µM and the “growth inhibition (GI)” value (Staphylococcus aureus [13]) was “Active”. The Survival (Staphylococcus aureus [14]) was 0.2%, the Activity (Pseudomonas aeruginosa [15]) was “inactive” and the Activity (Staphylococcus aureus [16]) was “inactive”. For the same compound, the MBEC50 (Enterococcus faecium [17]) was 39 µM, the MIC (Staphylococcus aureus [18]) was 1.6 µM and the “growth inhibition (GI)” value (Pseudomonas aeruginosa [19]) was “Active”. The “growth inhibition (GI)” value (Enterobacter cloacae [20]) was “Active”, the “growth inhibition (GI)” value (Pseudomonas aeruginosa [21]) was “inactive” and the “growth inhibition (GI)” value (Pseudomonas aeruginosa [22]) was “Active”. For the same compound, the “growth inhibition (GI)” value (Enterococcus faecium [23]) was “Active”, the MIC (Pseudomonas aeruginosa [24]) was 1.6 µM and the “Selectivity Index” value [25] was 100. The “Selectivity Index” value [26] was 100, the “Selectivity Index” value [27] was 100 and the Activity (Klebsiella pneumoniae [28]) was “inactive”. The MIC (Enterococcus faecium [29]) was 1.6 µM, the Ratio (Staphylococcus aureus [30]) was 2 and the MBEC50 (Pseudomonas aeruginosa [31]) was 20 µM. For the same compound, the viability at 48 h, 225 µM [32] was 40%, the MBC90 (Pseudomonas aeruginosa [33]) was 4 µM (≈ 2.2 µg/mL) and the MBC90 (Acinetobacter baumannii [34]) was 3.1 µM (≈ 1.71 µg/mL). The MBC90 (Enterococcus faecium [35]) was 1.9 µM (≈ 1.05 µg/mL), the MBC90 (Klebsiella pneumoniae [36]) was 2.4 µM (≈ 1.32 µg/mL) and the MBEC50 (Staphylococcus aureus [37]) was 14 µM. The MBEC50 (Acinetobacter baumannii [38]) was 15 µM, the Activity (Staphylococcus aureus [39]) was “inactive” and the IC50 (A549) was 164 µM. The “Selectivity Index” value [40] was 100, the MBEC50 (Klebsiella pneumoniae [41]) was 7 µM and the MBC90 (Staphylococcus aureus [42]) was 3.1 µM (≈ 1.71 µg/mL). For the same compound, the Activity (Enterobacter cloacae [43]) was “inactive”, the MIC (Enterobacter cloacae [44]) was 1.6 µM and the “growth inhibition (GI)” value (Acinetobacter baumannii [45]) was “Active”. The MIC (Klebsiella pneumoniae [46]) was 1.6 µM and the Activity (Staphylococcus aureus [47]) was “Active”.

From ChEMBL document CHEMBL3421570, “Combinatorial Libraries As a Tool for the Discovery of Novel, Broad-Spectrum Antibacterial Agents Targeting the ESKAPE Pathogens” (J Med Chem, 2015)
